Compound activity (PubChem BioAssay)
An excerpt weighted towards active compounds, which were near 2% of everything screened.
XiGFP reactiv = activators of inactive X chromosome reactivation, primary screen, imaging, XiGFP fibroblasts, GFP high-content imaging, set 2. activation, % at 7.58 µM. AID 743238, 2013. XiGFP mouse fibroblasts, % GFP-positive cells imaging, 3 d; cells co-treated with 5-aza-dC sensitizer; scaled so ellipticine positive control = 100%. 0.055% of 360,000 active;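 active = mean normalized replicate activation at least 10% and every replicate at or above 10%; inconclusive = only one of the two criteria met; inactive = mean below 10% and not all replicates reach 10%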
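Assay system: SV40-immortalized XiGFP fibroblast cells, line 68-5-11; buffer or medium: DMEM plus 5-aza-dC sensitizer; compound: one concentration, pinned; timing: compounds 3 days, fix/stain 15 min at room temperature; benchmarks: positive control ellipticine, 6 µM final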
FN deposition inh = inhibitors of fibronectin matrix deposition, primary screen, AH1F cells, Alexa488-fibronectin fluorescence, plate reader; AH1F fibroblasts, overnight; inhibition, % at 12.6 µM; 0.086% of 350,000 active; AID 743247, 2014;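 active = mean inhibition across replicates of 30% or more, regardless of how many single replicates reach that level; inconclusive = mean under 30% yet at least half of replicates reach 30%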
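material = AH1F fibroblast monolayer depositing Alexa488-labelled fibronectin into matrix | amount = 10000 AH1F cells/well | buffer or medium = DMEM plus 2% serum, read in PBS | incubation = 1 h cell adhesion before compound, then overnight fibronectin incubation | detection = fluorescence at 485 nm excitation, 525 nm emission | evaluation = percent inhibition as loss of matrix-bound fibronectin fluorescence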
CaV13 ICDI inh = Primary screen for inhibitors of IQ motif and Ca2+-dependent inactivation inhibitor domain binding in CACNA1D, Förster resonance energy transfer in living cells, … | AID 743397 | HEK cells, CFP/YFP FRET ICDI-IQ, plate reader, 10 min; percent FRET-ratio fall versus neutral wells | 0.098% of 340,000 active | inhibition, % at 12.3 µM;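 active = mean replicate inhibition of at least 30% and at least 1% of replicates passing that level; inconclusive = only one of the two criteria is met; inactive = neither criterion is met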
DENV2 CPE = inhibitors of DENV2 cytopathic effect, primary screen, cell-based, plate reader, single concentration. DENV2-infected cells, cytopathic effect rescue. CPE inhibition, % at 9.99 µM. 1.7% of 350,000 active; in the data active = CPE inhibition above about 20%, passing the limit was not always enough; inconclusive = no clear call, values can overlap the other calls; tested in BHK-21 cells
Casp6 inh = human caspase-6 inhibitors, primary screen, biochemical, VEID-R110 fluorescence, single point, set 2; P55212; purified caspase-6, Z-VEID-R110 cleavage fluorescence; inhibition, % at 12.5 µM; 0.53% of 350,000 active;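 active = mean inhibition across replicates at least about 35%, with every replicate also reaching that limit, limit read from the data; inconclusive = only one of the two criteria met; inactive = neither criterion met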
Target sequence (P55212 24-179 limits assumed): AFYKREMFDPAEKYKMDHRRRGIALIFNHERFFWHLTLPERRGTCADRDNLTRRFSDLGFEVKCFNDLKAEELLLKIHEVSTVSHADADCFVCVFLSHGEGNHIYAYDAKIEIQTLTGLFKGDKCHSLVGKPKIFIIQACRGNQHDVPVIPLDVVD
Target sequence (P55212 194-293 limits assumed): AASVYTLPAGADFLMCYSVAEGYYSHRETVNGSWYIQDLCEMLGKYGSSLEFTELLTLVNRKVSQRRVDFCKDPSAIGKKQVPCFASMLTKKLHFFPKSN
A number is an active result; - = inactive; ? = inconclusive; . = no result shown; ! = not active in a repeat.

SMILES | XiGFP reactiv | FN deposition inh | CaV13 ICDI inh | DENV2 CPE | Casp6 inh
COc1ccc(S(=O)(=O)N(C)C[C@@H]2Oc3ncc(-c4ccncc4)cc3C(=O)N([C@H](C)CO)C[C@H]2C)cc1 | - | - | . | - | -
C[C@H](CO)N1C[C@H](C)[C@@H](CN(C)S(=O)(=O)c2cn(C)cn2)Oc2ccc(NC(=O)Nc3ccc(F)cc3)cc2CC1=O | - | . | . | . | .
COc1ccc(S(=O)(=O)N(C)C[C@@H]2Oc3ncc(-c4ccncc4)cc3C(=O)N([C@@H](C)CO)C[C@@H]2C)cc1 | - | - | . | 51 | -
C[C@H](CO)N1C[C@H](C)[C@@H](CN(C)C)Oc2cc(-c3ccccc3)ccc2S1(=O)=O | - | . | . | - | -
COc1ccc(NC(=O)Nc2ccc3c(c2)C(=O)N([C@H](C)CO)C[C@H](C)[C@@H](CN(C)S(=O)(=O)c2ccc(OC)cc2)O3)cc1 | - | - | - | 26! | -
Cc1ccc(CNC(=O)C2CCC(=O)N(CCc3ccccn3)C2)s1 (stereo not drawn) | - | - | - | 33.3 | -
CC(=O)Nc1ccc(NC2=CC(=O)c3ccccc3C2=O)cc1 | - | - | - | - | -
COc1ccc(NC(=O)N(C)C[C@H]2Oc3ccc(NS(=O)(=O)c4c(C)noc4C)cc3C(=O)N([C@H](C)CO)C[C@@H]2C)cc1 | - | - | - | 22.0 | -
Cc1cccc(Nc2nc(N)c([N+](=O)[O-])c(NCCO)n2)c1 | - | - | - | - | -
CC(C)C[C@H](NC(=O)c1nc[nH]c1C(=O)NC1CCN(C(=O)OC(C)(C)C)CC1)C(=O)OC(C)(C)C | - | - | - | 49.6 | .
CC(C)NC(=O)N(C)C[C@@H]1Oc2c(cccc2N(C)C)C(=O)N([C@H](C)CO)C[C@H]1C | - | . | . | 27 | -
CCCNC(=O)C[C@H]1C[C@@H]2c3cc(NC(=O)CC4CC4)ccc3O[C@@H]2[C@@H](CO)O1 | - | - | . | - | -
O=C(C[C@H]1C[C@H]2c3cc(NS(=O)(=O)c4ccc(F)cc4)ccc3O[C@H]2[C@@H](CO)O1)NCCc1ccccc1 | - | . | . | 59 | -
Cc1ccc(C(=O)NC(=S)c2c(C)cc3ccccn23)cc1 | - | - | - | 85 | -
O=C(c1cccc(F)c1)N1C[C@H]2[C@@H](c3ccccc31)[C@H](CO)N2C(=O)C1CCCC1 | - | - | . | - | -
Cc1cc(S(=O)(=O)NC(=O)[C@H]2O[C@@H](n3ccc(=O)[nH]c3=O)[C@H](O)[C@@H]2O)ccc1Br | - | - | - | 20 | -
C[C@@H]1CN([C@H](C)CO)C(=O)c2c(c3ccccc3n2C)-c2ccccc2CO[C@@H]1CN(C)C(=O)Nc1cccc(Cl)c1Cl | - | - | . | . | .
CN(C)C(=O)C[C@@H]1CC[C@@H]2[C@H](COC[C@@H](O)CN2C(=O)C2CC2)O1 | - | - | . | ? | -
Cc1cccc(NC(=O)CCc2nc3sc4c(c3c(=O)[nH]2)CCCC4)n1 | - | - | - | - | -
CCNc1ccc(C(=O)Nc2ccc3nc(C)sc3c2)cc1[N+](=O)[O-] | - | - | - | 33.4 | -
CC(=O)Nc1ccc(NC(=O)CSc2nnc(NC(=O)c3ccccc3F)s2)cc1 | - | - | - | 30 | -
COc1cccc(CNC(=O)[C@H]2[C@H](CO)[C@H]3Cn4c(ccc(C5=CCCC5)c4=O)[C@@H]2N3)c1 | - | - | . | . | .
COc1ccc2c3c(n(C)c2c1)[C@@H](CO)N(C(=O)c1cnccn1)CC31CN(C(=O)c2ccncc2)C1 | - | . | . | . | .
CSCCC(NC(=O)COc1ccccc1)C(=O)N1CC(C)CC(C)C1 (stereo not drawn) | - | - | - | - | -
COc1ccc(NC(=O)C2CCC(CNS(=O)(=O)c3cccs3)CC2)cc1OC (stereo not drawn) | - | - | - | 31 | -
